ChEMBL document CHEMBL1687745 (Antimicrob Agents Chemother, 2009)
Values after ≈ are worked out from the molar mass of the structure shown. Active and inactive are the calls of the source. The rule behind the calls is not given here.

What was measured:
Bacillus subtilis [1] = assay: Disruption of bacterial membrane permeability in Bacillus subtilis BD54 using DiSC3 fluorescent dye staining based fluorimetric assay; type: functional, organism-based
Procedure, shortened: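 B. subtilis BD54 was grown in LB to OD600 0.4–0.5, washed and resuspended to OD600 0.1 in 5 mM HEPES pH 7.4 with 20 mM glucose. Cells were loaded with 1 µM DiSC3(5) for 10 min at room temperature, then 100 mM KCl was added. […] Fluorescence (ex 622/em 670 nm) was read after 5 min in eight wells per condition. DNP at 200 µg/ml served as positive control.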

J774.A1 = assay: Cytotoxicity against mouse J774A1 cells assessed as dead cells at 10 uM by Sytox green dye staining assay relative to untreated control; type: cell-based; settings: j774.a1, 10 µM
Procedure, shortened: (§1)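 J774A.1 macrophages, not infected, treated with 1% DMSO control or compound at 10 µM. Sytox green (impermeant to live cells) added for 15 min at 37°C. Cells centrifuged, washed twice in complete medium containing antibiotics, and analysed by flow cytometry for percent live and dead cells.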

Bacillus licheniformis = assay: Antimicrobial activity against Bacillus licheniformis clinical isolate by broth microdilution method; type: functional
Bacillus anthracis [2] = assay: Protection against Bacillus anthracis Sterne spores induced cell death in mouse J774A1 cells assessed as live viable cells at 10 uM by Sytox green dye staining assay relative to untreated control; type: functional, J774.A1
Enterococcus faecalis [3] = assay: Antimicrobial activity against Enterococcus faecalis 29212 clinical isolate by broth microdilution method; type: functional
Enterococcus faecalis [4] = assay: Antimicrobial activity against Enterococcus faecalis clinical isolate by broth microdilution method; type: functional
Procedure, shortened: (§2)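 Broth microdilution. Log-phase cultures (5 × 10^5 CFU/ml) seeded in 96-well plates with compound from 0 to 20 µM or 1% DMSO control. Incubated at 37°C for 16 to 20 h. Growth read as absorbance at 600 nm.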

Bacillus anthracis [5] = assay: Antibacterial activity against Bacillus anthracis Ames spores infected in C57BL/6 mouse assessed as mouse survival rate at 10 mg/kg, ip for 5 days every 6 hrs administered 6 hrs post bacterial challenge measured up to 20 days post infection; type: functional; settings: route intraperitoneal
Klebsiella pneumoniae = assay: Antimicrobial activity against Klebsiella pneumoniae 5657 by broth microdilution method; type: functional; procedure, shortened: as §2
Bacillus subtilis [6] = assay: Antimicrobial activity against Bacillus subtilis clinical isolate by broth microdilution method; type: functional
Enterococcus faecalis [7] = assay: Antimicrobial activity against vancomycin-resistant Enterococcus faecalis ATCC 51575 by broth microdilution method; type: functional
Bacillus anthracis [8] = assay: microbe, parasite or virus in culture; settings: Ames
[9] = test system: Burkholderia pseudomallei; assay: Antimicrobial activity against Burkholderia pseudomallei DD503 by broth microdilution method; type: functional
Bacillus anthracis [10] = assay: Antimicrobial activity against Bacillus anthracis Ames by broth microdilution method in presence of 10% fetal calf serum; type: functional
Staphylococcus aureus [11] = assay: Antibacterial activity against MBX 1090 resistant Staphylococcus aureus NCTC8325 isolates selected on 10 to 12 days of serial passage through MBX 1090; type: functional
Procedure, shortened: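 Eight independent S. aureus NCTC8325 cultures were grown with compound at 0.125× to 128× MIC. Each day, cells were passaged from the highest-concentration well still showing >50% of untreated growth, for up to 20 days. Colonies isolated from resistant cultures were confirmed by MIC assay.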

Staphylococcus aureus [12] = assay: Antimicrobial activity against methicillin-resistant Staphylococcus aureus 1094 by broth microdilution method; type: functional
Bacillus pumilus = assay: Antimicrobial activity against Bacillus pumilus clinical isolate by broth microdilution method; type: functional; procedure, shortened: as §2
Bacillus anthracis [13] = assay: Antimicrobial activity against Bacillus anthracis Vollum clinical isolate by broth microdilution method; type: functional
Bacillus anthracis [14] = assay: Antimicrobial activity against Bacillus anthracis Sterne vegetative cells by broth microdilution method; type: functional
Yersinia pestis [15] = assay: Antibacterial activity against Yersinia pestis CO92 infected in C57BL/6 mouse assessed as protection against microbe-induced mortality at 10 mg/kg, ip for 5 days every 6 hrs administered 6 hrs post bacterial challenge measured after 15 days post infection; type: functional; settings: route intraperitoneal
Pseudomonas aeruginosa = assay: Antimicrobial activity against Pseudomonas aeruginosa PAO1 by broth microdilution method; type: functional; procedure, shortened: as §2
Staphylococcus aureus [16] = assay: Antimicrobial activity against Staphylococcus aureus ATCC 25923 by broth microdilution method; type: functional; procedure, shortened: as §2
HeLa = assay: Effect on cell membrane integrity in human HeLa cells assessed as lactate dehydrogenase release at 32 times MIC against Staphylococcus aureus by CytoTox ONE homogenous membrane integrity assay; type: cell-based
Procedure, shortened: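 Confluent HeLa cells in DMEM treated for 1 h with a range of compound concentrations, 1% DMSO final. […] LDH activity in the supernatant measured by a membrane-integrity kit.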

[17] = test system: Mycolicibacterium smegmatis; assay: Antimicrobial activity against Mycobacterium smegmatis 35798 by broth microdilution method; type: functional; procedure, shortened: as §2
Staphylococcus aureus [18] = assay: Antimicrobial activity against methicillin-resistant Staphylococcus aureus clinical isolate by broth microdilution method; type: functional
Enterococcus faecium = assay: Antimicrobial activity against vancomycin-resistant Enterococcus faecium B42762 by broth microdilution method; type: functional
Staphylococcus aureus [19] = assay: Antibacterial activity against Staphylococcus aureus Smith infected in Swiss Webster mouse assessed as assessed as protection against microbe-induced mortality at 10 mg/kg, iv administered as single dose 15 mins post bacterial challenge measured 48 hrs post infection; type: functional
Procedure, shortened: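 Swiss Webster mice (n = 10/group) were challenged i.p. with 8.3 × 10^8 CFU. After 15 min they received a single i.v. dose in 10% dimethyl acetamide–5% dextrose in water (pH 4.0), alongside vehicle and daptomycin (10 mg/kg) controls. Survival was followed for 48 h.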

Yersinia pestis [20] = assay: Antimicrobial activity against Yersinia pestis by broth microdilution method; type: functional
[21] = test system: Mycolicibacterium smegmatis; assay: Antimicrobial activity against Mycobacterium smegmatis 700009 by broth microdilution method; type: functional; procedure, shortened: as §2
[22] = test system: Mycolicibacterium smegmatis; assay: Antimicrobial activity against Mycobacterium smegmatis 19420 by broth microdilution method; type: functional; procedure, shortened: as §2
Staphylococcus aureus [23] = assay: Antimicrobial activity against Staphylococcus aureus by broth microdilution method; type: functional; procedure, shortened: as §2
Escherichia coli = assay: Antimicrobial activity against Escherichia coli J53 clinical isolate by broth microdilution method; type: functional
Bacillus anthracis [24] = assay: Protection against Bacillus anthracis Sterne spores induced cell death in mouse J774A1 cells assessed as dead cells at 10 uM by Sytox green dye staining assay relative to untreated control; type: functional, J774.A1
Bacillus subtilis [25] = assay: Effect on bacterial membrane permeability in Bacillus subtilis BD54 upto 10 times MIC using DiSC3 fluorescent dye staining based fluorimetric assay; type: functional, organism-based
Procedure, shortened: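 B. subtilis BD54 grown in LB to OD600 0.4–0.5, washed, and resuspended to OD600 0.1 in 5 mM HEPES pH 7.4 with 20 mM glucose. Loaded with 1 µM DiSC3(5) for 10 min at room temperature, then 100 mM KCl added. […] Fluorescence read at 5 min (ex 622, em 670 nm). DNP 200 µg/ml positive control; mean ± SD of 8 wells.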

[26] = Cytotoxicity against human HeLa cells after 3 days by MTS assay in presence of 10% fetal calf serum; type: cell-based
Bacillus subtilis [27] = assay: Inhibition of DNA synthesis in Bacillus subtilis BD54 at 5 X MIC by [3H]thymidine incorporation assay; type: functional, organism-based
Procedure, shortened: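 Precursors were [methyl-3H]thymidine (DNA), [5-3H]uridine (RNA), L-[4,5-3H]leucine (protein) and N-acetyl-D-[1-3H]glucosamine (cell wall). Samples taken over time, precipitated with equal volume of ice-cold 20% TCA, filtered on glass fibre, and counted. cpm plotted against time.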

Bacillus anthracis [28] = assay: Inhibition of spore germination in Bacillus anthracis Sterne spores at MIC after 4 hrs; type: functional, organism-based
Bacillus anthracis [29] = assay: microbe, parasite or virus in culture; settings: Ames; remark: listed apart in the source
[30] = Cytotoxicity against mouse J774A1 cells assessed as live viable cells at 10 uM by Sytox green dye staining assay relative to untreated control; type: cell-based, J774.A1; settings: read-out: Activity; procedure, shortened: as §1
Burkholderia cepacia = assay: Antimicrobial activity against Burkholderia cepacia clinical isolate by broth microdilution method; type: functional; procedure, shortened: as §2
[31] = test system: Burkholderia thailandensis; assay: Antimicrobial activity against Burkholderia thailandensis by broth microdilution method; type: functional
Priestia megaterium = assay: Antimicrobial activity against Bacillus megaterium clinical isolate by broth microdilution method; type: functional
Burkholderia mallei = assay: Antimicrobial activity against Burkholderia mallei ATCC 23344 by broth microdilution method; type: functional
Brevibacillus brevis = assay: Antimicrobial activity against Bacillus brevis clinical isolate by broth microdilution method; type: functional; procedure, shortened: as §2

O=[N+]([O-])c1ccc(O)c([N+](=O)[O-])c1
Activity (Bacillus subtilis [1]): Active

c1cc2cc(-c3ccc(-c4cc5ccc(C6=NCCN6)cc5[nH]4)cc3)[nH]c2cc1C1=NCCN1
Activity (J774.A1): 5% | MIC (Bacillus licheniformis): 0.7 µg/mL (≈ 1.57 µM) | Activity (Bacillus anthracis [2]): 77% | MIC (Enterococcus faecalis [3]): 0.2 µg/mL (≈ 0.45 µM) | MIC (Enterococcus faecalis [4]): 0.2 µg/mL (≈ 0.45 µM) | survival at 10 mg/kg (Bacillus anthracis [5]): 100% | MIC (Klebsiella pneumoniae): 3.8 µg/mL (≈ 8.55 µM) | MIC (Bacillus subtilis [6]): 0.2 µg/mL (≈ 0.45 µM) | MIC (Enterococcus faecalis [7]): 0.1 µg/mL (≈ 0.225 µM) | MBC (Bacillus anthracis [8]): 0.7 µg/mL (≈ 1.57 µM) | MIC (Bacillus anthracis [8]): 0.3 µg/mL (≈ 0.675 µM) | MIC [9]: 1.7 µg/mL (≈ 3.82 µM) | MIC (Bacillus anthracis [10]): 1.1 µg/mL | MIC (Staphylococcus aureus [11]): Active | MIC (Staphylococcus aureus [12]): 0.2 µg/mL (≈ 0.45 µM) | MIC (Bacillus pumilus): < 0.1 µg/mL | MIC (Bacillus anthracis [13]): 0.3 µg/mL (≈ 0.675 µM) | MIC (Bacillus anthracis [14]): 0.7 µg/mL (≈ 1.57 µM) | survival at 10 mg/kg (Yersinia pestis [15]): 90% | MIC (Pseudomonas aeruginosa): 7.5 µg/mL (≈ 16.9 µM) | MIC (Staphylococcus aureus [16]): 0.1 µg/mL (≈ 0.225 µM) | Activity (HeLa): Non-toxic | MIC [17]: < 0.1 µg/mL | MIC (Staphylococcus aureus [18]): 0.3 µg/mL (≈ 0.675 µM) | MIC (Enterococcus faecium): < 0.1 µg/mL | survival at 10 mg/kg (Staphylococcus aureus [19]): 80% | MIC (Yersinia pestis [20]): 3.4 µg/mL (≈ 7.65 µM) | MIC [21]: 0.1 µg/mL (≈ 0.225 µM) | MIC [22]: < 0.1 µg/mL | MIC (Staphylococcus aureus [23]): 0.3 µg/mL (≈ 0.675 µM) | MIC (Escherichia coli): 0.7 µg/mL (≈ 1.57 µM) | Activity (Bacillus anthracis [24]): 22% | Activity (Bacillus subtilis [25]): Active | CC50 at 72 h [26]: 3 µg/mL | inhibition (Bacillus subtilis [27]): Active | inhibition (Bacillus anthracis [28]): inactive | MBC (Bacillus anthracis [29]): 0.4 µg/mL (≈ 0.9 µM) | viability at 10 µM [30]: 94% | MIC (Burkholderia cepacia): > 20 µg/mL | MIC [31]: 21 µg/mL (≈ 47.2 µM) | MIC (Priestia megaterium): 0.3 µg/mL (≈ 0.675 µM) | MIC (Burkholderia mallei): 1.7 µg/mL (≈ 3.82 µM) | MIC (Brevibacillus brevis): 0.7 µg/mL (≈ 1.57 µM)
